System: Fibroblast
Test: Multiplex assay against human fibroblast
Format: toxicity, cell-based
Outline: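 Cells stained live at seeding with Hoechst33342, BioTracker Green Microtubule Cytoskeleton Dye, MitoTracker Red and Annexin V Alexa Fluor 680 were imaged on a CQ1 microscope at 37°C and 5% CO2 after compound addition. Their classification by CellPathfinder machine-learning gating ran from Hoechst high-intensity objects versus normal cells, to healthy, pyknosed or fragmented nuclei among normal cells, to mitotic or apoptotic among pyknosed cells. Tubulin, mitochondrial-mass and membrane-permeability phenotypes are per cents of healthy-nucleus cells.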

[1] = 12 h, 1 µM, compound concentration 1 uM, replicate 1
[2] = 12 h, 1 µM, compound concentration 1 uM, replicate 2
[3] = 12 h, 10 µM, compound concentration 10 uM, replicate 1
[4] = 12 h, 10 µM, compound concentration 10 uM, replicate 2
[5] = 24 h, 1 µM, compound concentration 1 uM, replicate 1
[6] = 24 h, 1 µM, compound concentration 1 uM, replicate 2
[7] = 24 h, 10 µM, compound concentration 10 uM, replicate 1
[8] = 24 h, 10 µM, compound concentration 10 uM, replicate 2
[9] = 48 h, 1 µM, compound concentration 1 uM, replicate 1
[10] = 48 h, 1 µM, compound concentration 1 uM, replicate 2
[11] = 48 h, 10 µM, compound concentration 10 uM, replicate 1
[12] = 48 h, 10 µM, compound concentration 10 uM, replicate 2

## CC(C)OC(=O)N1CCC(Oc2ncnc3c2cnn3-c2ccc(S(C)(=O)=O)cc2F)CC1
[1]
  Population Apoptotic (%): 64%
  Population Fragmented Nuclei (%): 27%
  Population Healthy Nuclei (%): 50%
  Population Hoechst High Intensity Objects (%): 13%
  Population Membrane Permeable-Phenotype (%): 27%
  Population Mitochondria Different-Phenotype (%): 0%
  Population Mitotic Cells (%): 35%
  Population Normal (%): 86%
  Population Pyknosed Nuclei (%): 22%
  Population Tubulin-Different-Phenotype (%): 24%
  Total Cell Count: 86
[2]
  Population Apoptotic (%): 33%
  Population Fragmented Nuclei (%): 5%
  Population Healthy Nuclei (%): 91%
  Population Hoechst High Intensity Objects (%): 7%
  Population Membrane Permeable-Phenotype (%): 4%
  Population Mitochondria Different-Phenotype (%): 8%
  Population Mitotic Cells (%): 66%
  Population Normal (%): 92%
  Population Pyknosed Nuclei (%): 3%
  Population Tubulin-Different-Phenotype (%): 7%
  Total Cell Count: 97
[3]
  Population Apoptotic (%): 58%
  Population Fragmented Nuclei (%): 21%
  Population Healthy Nuclei (%): 43%
  Population Hoechst High Intensity Objects (%): 10%
  Population Membrane Permeable-Phenotype (%): 17%
  Population Mitochondria Different-Phenotype (%): 22%
  Population Mitotic Cells (%): 41%
  Population Normal (%): 89%
  Population Pyknosed Nuclei (%): 34%
  Population Tubulin-Different-Phenotype (%): 58%
  Total Cell Count: 164
[4]
  Population Apoptotic (%): 18%
  Population Fragmented Nuclei (%): 5%
  Population Healthy Nuclei (%): 77%
  Population Hoechst High Intensity Objects (%): 6%
  Population Membrane Permeable-Phenotype (%): 0%
  Population Mitochondria Different-Phenotype (%): 5%
  Population Mitotic Cells (%): 81%
  Population Normal (%): 93%
  Population Pyknosed Nuclei (%): 16%
  Population Tubulin-Different-Phenotype (%): 28%
  Total Cell Count: 72
[5]
  Population Apoptotic (%): 66%
  Population Fragmented Nuclei (%): 20%
  Population Healthy Nuclei (%): 58%
  Population Hoechst High Intensity Objects (%): 13%
  Population Membrane Permeable-Phenotype (%): 33%
  Population Mitochondria Different-Phenotype (%): 4%
  Population Mitotic Cells (%): 33%
  Population Normal (%): 86%
  Population Pyknosed Nuclei (%): 20%
  Population Tubulin-Different-Phenotype (%): 45%
  Total Cell Count: 83
[6]
  Population Apoptotic (%): 50%
  Population Fragmented Nuclei (%): 4%
  Population Healthy Nuclei (%): 86%
  Population Hoechst High Intensity Objects (%): 2%
  Population Membrane Permeable-Phenotype (%): 5%
  Population Mitotic Cells (%): 50%
  Population Normal (%): 97%
  Population Pyknosed Nuclei (%): 8%
  Population Tubulin-Different-Phenotype (%): 9%
  Total Cell Count: 116
[7]
  Population Apoptotic (%): 43%
  Population Fragmented Nuclei (%): 24%
  Population Healthy Nuclei (%): 48%
  Population Hoechst High Intensity Objects (%): 12%
  Population Membrane Permeable-Phenotype (%): 30%
  Population Mitochondria Different-Phenotype (%): 16%
  Population Mitotic Cells (%): 56%
  Population Normal (%): 87%
  Population Pyknosed Nuclei (%): 27%
  Population Tubulin-Different-Phenotype (%): 72%
  Total Cell Count: 156
[8]
  Population Apoptotic (%): 33%
  Population Fragmented Nuclei (%): 5%
  Population Healthy Nuclei (%): 87%
  Population Hoechst High Intensity Objects (%): 2%
  Population Membrane Permeable-Phenotype (%): 1%
  Population Mitochondria Different-Phenotype (%): 2%
  Population Mitotic Cells (%): 66%
  Population Normal (%): 97%
  Population Pyknosed Nuclei (%): 6%
  Population Tubulin-Different-Phenotype (%): 31%
  Total Cell Count: 93
[9]
  Population Apoptotic (%): 77%
  Population Fragmented Nuclei (%): 35%
  Population Healthy Nuclei (%): 52%
  Population Hoechst High Intensity Objects (%): 25%
  Population Membrane Permeable-Phenotype (%): 28%
  Population Mitochondria Different-Phenotype (%): 0%
  Population Mitotic Cells (%): 22%
  Population Normal (%): 74%
  Population Pyknosed Nuclei (%): 12%
  Population Tubulin-Different-Phenotype (%): 35%
  Total Cell Count: 99
[10]
  Population Apoptotic (%): 0%
  Population Fragmented Nuclei (%): 25%
  Population Healthy Nuclei (%): 74%
  Population Hoechst High Intensity Objects (%): 13%
  Population Membrane Permeable-Phenotype (%): 31%
  Population Mitochondria Different-Phenotype (%): 2%
  Population Mitotic Cells (%): 0%
  Population Normal (%): 86%
  Population Pyknosed Nuclei (%): 0%
  Population Tubulin-Different-Phenotype (%): 44%
  Total Cell Count: 73
[11]
  Population Apoptotic (%): 46%
  Population Fragmented Nuclei (%): 24%
  Population Healthy Nuclei (%): 51%
  Population Hoechst High Intensity Objects (%): 17%
  Population Membrane Permeable-Phenotype (%): 29%
  Population Mitochondria Different-Phenotype (%): 14%
  Population Mitotic Cells (%): 53%
  Population Normal (%): 82%
  Population Pyknosed Nuclei (%): 23%
  Population Tubulin-Different-Phenotype (%): 73%
  Total Cell Count: 143
[12]
  Population Apoptotic (%): 66%
  Population Fragmented Nuclei (%): 22%
  Population Healthy Nuclei (%): 73%
  Population Hoechst High Intensity Objects (%): 7%
  Population Membrane Permeable-Phenotype (%): 14%
  Population Mitochondria Different-Phenotype (%): 4%
  Population Mitotic Cells (%): 33%
  Population Normal (%): 92%
  Population Pyknosed Nuclei (%): 3%
  Population Tubulin-Different-Phenotype (%): 44%
  Total Cell Count: 99

## CC(C)NC(=O)N1CC[C@H](NC2=Nc3cc(F)ccc3N(CC(F)F)c3ccc(Cl)cc32)C1
[1]
  Population Apoptotic (%): 68%
  Population Fragmented Nuclei (%): 27%
  Population Healthy Nuclei (%): 30%
  Population Hoechst High Intensity Objects (%): 12%
  Population Membrane Permeable-Phenotype (%): 4%
  Population Mitochondria Different-Phenotype (%): 4%
  Population Mitotic Cells (%): 31%
  Population Normal (%): 87%
  Population Pyknosed Nuclei (%): 42%
  Population Tubulin-Different-Phenotype (%): 14%
  Total Cell Count: 79
[2]
  Population Apoptotic (%): 33%
  Population Fragmented Nuclei (%): 5%
  Population Healthy Nuclei (%): 89%
  Population Hoechst High Intensity Objects (%): 9%
  Population Mitochondria Different-Phenotype (%): 18%
  Population Mitotic Cells (%): 66%
  Population Normal (%): 90%
  Population Pyknosed Nuclei (%): 5%
  Total Cell Count: 293
[3]
  Population Apoptotic (%): 70%
  Population Fragmented Nuclei (%): 29%
  Population Healthy Nuclei (%): 40%
  Population Hoechst High Intensity Objects (%): 13%
  Population Membrane Permeable-Phenotype (%): 8%
  Population Mitochondria Different-Phenotype (%): 21%
  Population Mitotic Cells (%): 29%
  Population Normal (%): 86%
  Population Pyknosed Nuclei (%): 29%
  Population Tubulin-Different-Phenotype (%): 89%
  Total Cell Count: 160
[4]
  Population Apoptotic (%): 0%
  Population Fragmented Nuclei (%): 6%
  Population Healthy Nuclei (%): 81%
  Population Membrane Permeable-Phenotype (%): 13%
  Population Mitochondria Different-Phenotype (%): 63%
  Population Mitotic Cells (%): 100%
  Population Pyknosed Nuclei (%): 11%
  Population Tubulin-Different-Phenotype (%): 58%
  Total Cell Count: 62
[5]
  Population Apoptotic (%): 62%
  Population Fragmented Nuclei (%): 21%
  Population Healthy Nuclei (%): 40%
  Population Hoechst High Intensity Objects (%): 9%
  Population Membrane Permeable-Phenotype (%): 25%
  Population Mitochondria Different-Phenotype (%): 6%
  Population Mitotic Cells (%): 37%
  Population Normal (%): 90%
  Population Pyknosed Nuclei (%): 38%
  Population Tubulin-Different-Phenotype (%): 22%
  Total Cell Count: 84
[6]
  Population Apoptotic (%): 50%
  Population Fragmented Nuclei (%): 5%
  Population Healthy Nuclei (%): 88%
  Population Hoechst High Intensity Objects (%): 6%
  Population Membrane Permeable-Phenotype (%): 6%
  Population Mitochondria Different-Phenotype (%): 19%
  Population Mitotic Cells (%): 50%
  Population Normal (%): 93%
  Population Pyknosed Nuclei (%): 5%
  Population Tubulin-Different-Phenotype (%): 9%
  Total Cell Count: 281
[7]
  Population Apoptotic (%): 64%
  Population Fragmented Nuclei (%): 32%
  Population Healthy Nuclei (%): 45%
  Population Hoechst High Intensity Objects (%): 13%
  Population Membrane Permeable-Phenotype (%): 10%
  Population Mitochondria Different-Phenotype (%): 46%
  Population Mitotic Cells (%): 35%
  Population Normal (%): 86%
  Population Pyknosed Nuclei (%): 21%
  Population Tubulin-Different-Phenotype (%): 92%
  Total Cell Count: 163
[8]
  Population Apoptotic (%): 83%
  Population Fragmented Nuclei (%): 13%
  Population Healthy Nuclei (%): 73%
  Population Hoechst High Intensity Objects (%): 10%
  Population Membrane Permeable-Phenotype (%): 6%
  Population Mitochondria Different-Phenotype (%): 57%
  Population Mitotic Cells (%): 16%
  Population Normal (%): 90%
  Population Pyknosed Nuclei (%): 13%
  Population Tubulin-Different-Phenotype (%): 51%
  Total Cell Count: 75
[9]
  Population Apoptotic (%): 52%
  Population Fragmented Nuclei (%): 17%
  Population Healthy Nuclei (%): 58%
  Population Hoechst High Intensity Objects (%): 12%
  Population Membrane Permeable-Phenotype (%): 23%
  Population Mitochondria Different-Phenotype (%): 2%
  Population Mitotic Cells (%): 47%
  Population Normal (%): 87%
  Population Pyknosed Nuclei (%): 23%
  Population Tubulin-Different-Phenotype (%): 20%
  Total Cell Count: 83
[10]
  Population Apoptotic (%): 33%
  Population Fragmented Nuclei (%): 37%
  Population Healthy Nuclei (%): 59%
  Population Hoechst High Intensity Objects (%): 25%
  Population Mitochondria Different-Phenotype (%): 3%
  Population Mitotic Cells (%): 66%
  Population Normal (%): 74%
  Population Pyknosed Nuclei (%): 3%
  Population Tubulin-Different-Phenotype (%): 33%
  Total Cell Count: 126
[11]
  Population Apoptotic (%): 62%
  Population Fragmented Nuclei (%): 41%
  Population Healthy Nuclei (%): 48%
  Population Hoechst High Intensity Objects (%): 20%
  Population Membrane Permeable-Phenotype (%): 15%
  Population Mitochondria Different-Phenotype (%): 21%
  Population Mitotic Cells (%): 37%
  Population Normal (%): 80%
  Population Pyknosed Nuclei (%): 10%
  Population Tubulin-Different-Phenotype (%): 90%
  Total Cell Count: 190
[12]
  Population Apoptotic (%): 100%
  Population Fragmented Nuclei (%): 24%
  Population Healthy Nuclei (%): 74%
  Population Hoechst High Intensity Objects (%): 7%
  Population Membrane Permeable-Phenotype (%): 6%
  Population Mitochondria Different-Phenotype (%): 1%
  Population Mitotic Cells (%): 0%
  Population Normal (%): 92%
  Population Pyknosed Nuclei (%): 1%
  Population Tubulin-Different-Phenotype (%): 56%
  Total Cell Count: 88
